Data published in ChEMBL document CHEMBL5108089, “Structure-based discovery of potent inhibitors of Axl: design, synthesis, and biological evaluation” (RSC Med Chem, 2022).
Calls of active or inactive are those of the source. The rule behind the calls is not given here.

Key:
[1] = Metabolic stability in human liver microsomes assessed as half-life preincubated for 10 mins followed by NADPH addition and measured upto 60 mins by LC-MS/MS analysis; format: ADME, Microsome; conditions: time < 70 min
[2] = Metabolic stability in human liver microsomes assessed as intrinsic clearance preincubated for 10 mins followed by NADPH addition and measured upto 60 mins by LC-MS/MS analysis; format: ADME, Microsome; conditions: time < 70 min, read-out: CLH
[3] = Metabolic stability in rat liver microsomes assessed as intrinsic clearance preincubated for 10 mins followed by NADPH addition and measured upto 60 mins by LC-MS/MS analysis; format: ADME, Microsome; conditions: time < 70 min, read-out: CLH
[4] = AUC (0 to last) in Sprague-Dawley rat at 5 mg/kg, po measured upto 24 hrs by LC-MS/MS analysis; format: ADME, organism-based; design: dose 5 mg/kg, time < 24 hrs, route po; conditions: in vivo
[5] = Half-life in Sprague-Dawley rat at 5 mg/kg, po measured upto 24 hrs by LC-MS/MS analysis; format: ADME, organism-based; conditions: in vivo
[6] = Cmax in Sprague-Dawley rat at 1 mg/kg, iv measured upto 24 hrs by LC-MS/MS analysis; format: ADME, organism-based; design: time < 24 hrs, dose 1 mg/kg, route iv; conditions: in vivo
[7] = Clearance in Sprague-Dawley rat at 1 mg/kg, iv measured upto 24 hrs by LC-MS/MS analysis; format: ADME, organism-based; conditions: in vivo
HCC827 = assay: Antiproliferative activity against human HCC827 cells assessed as inhibition of cell growth incubated for 72 hrs by CCK-8 assay; format: functional
A549 = assay: Antiproliferative activity against human A549 cells assessed as inhibition of cell growth incubated for 72 hrs by CCK-8 assay; format: functional
Calu-3 = assay: Antiproliferative activity against human Calu-3 cells assessed as inhibition of cell growth incubated for 72 hrs by CCK-8 assay; format: functional
In short: (§1)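 Plated at 10000 cells/well. Dose series topped at 10 uM for test compound and at 1 uM for the staurosporine reference. Read-outs were CC50 and maximum % inhibition.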

Hep 3B2 = assay: Antiproliferative activity against human Hep 3B2.1-7 cells assessed as inhibition of cell growth incubated for 72 hrs by CCK-8 assay; format: functional; conditions: Hep3B
A-375 = assay: Antiproliferative activity against human A-375 cells assessed as inhibition of cell growth incubated for 72 hrs by CCK-8 assay; format: functional
HT-29 = assay: Antiproliferative activity against human HT-29 cells assessed as inhibition of cell growth incubated for 72 hrs by CCK-8 assay; format: functional
KYSE-510 = assay: Antiproliferative activity against human KYSE-510 cells assessed as inhibition of cell growth incubated for 72 hrs by CCK-8 assay; format: functional
MGC-803 = assay: Antiproliferative activity against human MGC-803 cells assessed as inhibition of cell growth incubated for 72 hrs by CCK-8 assay; format: functional
FaDu = assay: Antiproliferative activity against human FaDu cells assessed as inhibition of cell growth incubated for 72 hrs by CCK-8 assay; format: functional
CAL-27 = assay: Antiproliferative activity against human CAL-27 cells assessed as inhibition of cell growth incubated for 72 hrs by CCK-8 assay; format: functional
HeLa = assay: Antiproliferative activity against human HeLa cells assessed as inhibition of cell growth incubated for 72 hrs by CCK-8 assay; format: functional
U-87 MG = assay: Antiproliferative activity against human U87 cells assessed as inhibition of cell growth incubated for 72 hrs by CCK-8 assay; format: functional, U-87MG ATCC
COLO 205 = assay: Antiproliferative activity against human COLO 205 cells assessed as inhibition of cell growth incubated for 72 hrs by CCK-8 assay; format: functional
NAMALVA = assay: Antiproliferative activity against human NAMALVA cells assessed as inhibition of cell growth incubated for 72 hrs by CCK-8 assay; format: functional; in short: as §1
SUD4 = assay: Antiproliferative activity against human SU-DHL-4 cells assessed as inhibition of cell growth incubated for 72 hrs by CCK-8 assay; format: functional
In short: (§2)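 8000 cells/well. Test compound was serially diluted from a 10 uM top concentration and staurosporine from 1 uM. CC50 and maximum % inhibition are reported.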

T-24 = assay: Antiproliferative activity against human T24 cells assessed as inhibition of cell growth incubated for 72 hrs by CCK-8 assay; format: functional
RS4-11 = assay: Antiproliferative activity against human RS4-11 cells assessed as inhibition of cell growth incubated for 72 hrs by CCK-8 assay; format: functional; in short: as §2
MV4-11 = assay: Antiproliferative activity against human MV4-11 cells assessed as inhibition of cell growth incubated for 72 hrs by CCK-8 assay; format: functional; in short: as §2
KU812 cell line = assay: Antiproliferative activity against human KU812 cells assessed as inhibition of cell growth incubated for 72 hrs by CCK-8 assay; format: functional; in short: as §1
[8] = target: Tyrosine-protein kinase receptor UFO (Homo sapiens) (UniProt P30530); assay: Inhibition of Axl (unknown origin) a 1 uM relative to control
In short: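 Ran 40 min at room temperature, stopped with 0.5% phosphoric acid, then filter-bound, washed and scintillation-counted. Inhibition was calculated as 100 − activity (%), given as mean ±SD.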

[9] = target: Tyrosine-protein kinase Mer (Homo sapiens) (UniProt Q12866); assay: Inhibition of Mer (unknown origin) at 1 uM
[10] = target: Receptor-type tyrosine-protein kinase FLT3 (Homo sapiens) (UniProt P36888); assay: Inhibition of Flt3 (unknown origin) at 1 uM
[11] = target: Vascular endothelial growth factor receptor 2 (Homo sapiens) (UniProt P35968); assay: Inhibition of KDR (unknown origin) at 1 uM relative to control
[12] = target: Hepatocyte growth factor receptor (Homo sapiens) (UniProt P08581); assay: Inhibition of Met (unknown origin) at 1 uM relative to control
Hepatocyte growth factor receptor (Homo sapiens), sequence (P08581 whole entry): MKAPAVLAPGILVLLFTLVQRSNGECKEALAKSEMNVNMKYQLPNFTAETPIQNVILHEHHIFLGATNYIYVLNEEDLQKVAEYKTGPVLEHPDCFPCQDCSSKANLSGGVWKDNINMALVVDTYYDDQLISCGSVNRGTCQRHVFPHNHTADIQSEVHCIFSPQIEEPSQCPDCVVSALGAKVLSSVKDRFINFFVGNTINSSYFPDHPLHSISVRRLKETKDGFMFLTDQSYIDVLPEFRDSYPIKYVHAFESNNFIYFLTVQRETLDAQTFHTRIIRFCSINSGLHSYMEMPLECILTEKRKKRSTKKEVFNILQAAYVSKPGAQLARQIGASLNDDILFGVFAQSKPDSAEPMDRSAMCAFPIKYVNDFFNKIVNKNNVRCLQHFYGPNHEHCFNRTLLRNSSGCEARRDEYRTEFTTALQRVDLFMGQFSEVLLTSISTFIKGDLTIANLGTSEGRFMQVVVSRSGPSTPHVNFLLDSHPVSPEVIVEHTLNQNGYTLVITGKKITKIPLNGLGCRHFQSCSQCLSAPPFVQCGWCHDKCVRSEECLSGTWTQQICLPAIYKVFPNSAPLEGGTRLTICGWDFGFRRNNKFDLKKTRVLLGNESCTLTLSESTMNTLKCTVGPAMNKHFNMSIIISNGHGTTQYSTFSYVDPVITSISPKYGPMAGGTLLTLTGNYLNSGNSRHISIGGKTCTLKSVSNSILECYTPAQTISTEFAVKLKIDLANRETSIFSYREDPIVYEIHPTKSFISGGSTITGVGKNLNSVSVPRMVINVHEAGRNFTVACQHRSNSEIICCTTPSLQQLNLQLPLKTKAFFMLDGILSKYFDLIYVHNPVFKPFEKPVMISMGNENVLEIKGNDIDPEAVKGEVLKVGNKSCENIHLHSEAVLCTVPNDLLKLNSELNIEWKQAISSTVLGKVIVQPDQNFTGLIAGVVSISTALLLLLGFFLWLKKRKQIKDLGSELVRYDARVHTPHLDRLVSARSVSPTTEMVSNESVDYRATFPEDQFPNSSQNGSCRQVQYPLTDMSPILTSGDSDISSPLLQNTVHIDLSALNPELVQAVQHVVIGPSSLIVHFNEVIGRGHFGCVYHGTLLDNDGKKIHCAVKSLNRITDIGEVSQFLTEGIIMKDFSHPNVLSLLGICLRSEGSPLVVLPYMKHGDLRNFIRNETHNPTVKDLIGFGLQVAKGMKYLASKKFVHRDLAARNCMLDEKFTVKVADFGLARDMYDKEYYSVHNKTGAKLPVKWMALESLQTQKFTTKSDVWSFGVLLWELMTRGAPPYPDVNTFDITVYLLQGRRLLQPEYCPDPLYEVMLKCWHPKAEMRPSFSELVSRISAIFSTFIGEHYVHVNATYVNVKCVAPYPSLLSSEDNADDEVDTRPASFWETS

Tyrosine-protein kinase receptor UFO (Homo sapiens), sequence (P30530 whole entry): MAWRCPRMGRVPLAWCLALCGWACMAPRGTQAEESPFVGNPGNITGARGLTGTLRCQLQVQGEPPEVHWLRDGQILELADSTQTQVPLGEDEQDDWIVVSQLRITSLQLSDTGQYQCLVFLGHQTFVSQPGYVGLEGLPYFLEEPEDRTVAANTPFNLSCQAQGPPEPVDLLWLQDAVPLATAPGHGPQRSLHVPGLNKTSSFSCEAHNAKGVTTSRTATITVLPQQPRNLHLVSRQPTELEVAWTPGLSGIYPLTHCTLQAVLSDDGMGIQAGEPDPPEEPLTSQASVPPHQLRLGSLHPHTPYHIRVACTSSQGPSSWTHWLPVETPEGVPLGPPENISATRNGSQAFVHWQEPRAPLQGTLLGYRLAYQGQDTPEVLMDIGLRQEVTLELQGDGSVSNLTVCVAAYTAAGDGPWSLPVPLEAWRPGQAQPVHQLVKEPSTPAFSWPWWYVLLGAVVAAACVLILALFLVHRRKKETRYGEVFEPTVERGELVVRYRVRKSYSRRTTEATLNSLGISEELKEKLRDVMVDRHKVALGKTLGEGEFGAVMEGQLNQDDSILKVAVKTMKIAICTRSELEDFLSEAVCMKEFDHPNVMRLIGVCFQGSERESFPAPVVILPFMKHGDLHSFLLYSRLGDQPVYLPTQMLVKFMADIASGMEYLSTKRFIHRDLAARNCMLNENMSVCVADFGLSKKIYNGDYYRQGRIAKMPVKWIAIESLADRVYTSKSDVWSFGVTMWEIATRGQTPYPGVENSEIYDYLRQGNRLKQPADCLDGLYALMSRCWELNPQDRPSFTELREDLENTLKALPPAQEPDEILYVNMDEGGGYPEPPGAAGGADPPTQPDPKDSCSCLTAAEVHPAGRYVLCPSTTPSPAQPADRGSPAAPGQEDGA
Tyrosine-protein kinase Mer (Homo sapiens), sequence (Q12866 whole entry): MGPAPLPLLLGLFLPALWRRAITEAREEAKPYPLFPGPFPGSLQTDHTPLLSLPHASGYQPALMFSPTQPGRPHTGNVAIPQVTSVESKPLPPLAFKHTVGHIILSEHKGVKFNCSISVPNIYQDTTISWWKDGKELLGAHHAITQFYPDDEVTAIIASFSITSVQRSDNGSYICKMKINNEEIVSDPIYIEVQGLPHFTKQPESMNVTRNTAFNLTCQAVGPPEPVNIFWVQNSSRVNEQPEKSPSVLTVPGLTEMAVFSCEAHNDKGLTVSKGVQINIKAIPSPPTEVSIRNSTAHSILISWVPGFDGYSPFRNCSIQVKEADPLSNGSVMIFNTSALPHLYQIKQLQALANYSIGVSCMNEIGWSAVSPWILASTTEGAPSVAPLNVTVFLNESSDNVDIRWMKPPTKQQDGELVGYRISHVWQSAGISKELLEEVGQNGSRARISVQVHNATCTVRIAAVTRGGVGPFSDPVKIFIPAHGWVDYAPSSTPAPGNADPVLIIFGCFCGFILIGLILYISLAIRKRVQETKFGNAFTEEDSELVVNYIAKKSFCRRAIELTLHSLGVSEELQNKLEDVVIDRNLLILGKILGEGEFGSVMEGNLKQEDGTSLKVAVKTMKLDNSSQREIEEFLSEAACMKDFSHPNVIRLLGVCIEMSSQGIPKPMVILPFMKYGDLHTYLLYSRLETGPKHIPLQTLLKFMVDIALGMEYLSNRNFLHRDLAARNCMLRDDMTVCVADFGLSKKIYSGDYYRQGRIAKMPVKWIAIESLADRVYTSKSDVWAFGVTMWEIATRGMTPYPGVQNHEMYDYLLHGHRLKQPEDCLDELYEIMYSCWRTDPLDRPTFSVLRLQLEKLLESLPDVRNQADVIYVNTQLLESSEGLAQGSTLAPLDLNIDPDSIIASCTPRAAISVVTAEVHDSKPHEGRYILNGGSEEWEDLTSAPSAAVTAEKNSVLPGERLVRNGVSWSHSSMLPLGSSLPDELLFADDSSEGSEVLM
Vascular endothelial growth factor receptor 2 (Homo sapiens), sequence (P35968 whole entry): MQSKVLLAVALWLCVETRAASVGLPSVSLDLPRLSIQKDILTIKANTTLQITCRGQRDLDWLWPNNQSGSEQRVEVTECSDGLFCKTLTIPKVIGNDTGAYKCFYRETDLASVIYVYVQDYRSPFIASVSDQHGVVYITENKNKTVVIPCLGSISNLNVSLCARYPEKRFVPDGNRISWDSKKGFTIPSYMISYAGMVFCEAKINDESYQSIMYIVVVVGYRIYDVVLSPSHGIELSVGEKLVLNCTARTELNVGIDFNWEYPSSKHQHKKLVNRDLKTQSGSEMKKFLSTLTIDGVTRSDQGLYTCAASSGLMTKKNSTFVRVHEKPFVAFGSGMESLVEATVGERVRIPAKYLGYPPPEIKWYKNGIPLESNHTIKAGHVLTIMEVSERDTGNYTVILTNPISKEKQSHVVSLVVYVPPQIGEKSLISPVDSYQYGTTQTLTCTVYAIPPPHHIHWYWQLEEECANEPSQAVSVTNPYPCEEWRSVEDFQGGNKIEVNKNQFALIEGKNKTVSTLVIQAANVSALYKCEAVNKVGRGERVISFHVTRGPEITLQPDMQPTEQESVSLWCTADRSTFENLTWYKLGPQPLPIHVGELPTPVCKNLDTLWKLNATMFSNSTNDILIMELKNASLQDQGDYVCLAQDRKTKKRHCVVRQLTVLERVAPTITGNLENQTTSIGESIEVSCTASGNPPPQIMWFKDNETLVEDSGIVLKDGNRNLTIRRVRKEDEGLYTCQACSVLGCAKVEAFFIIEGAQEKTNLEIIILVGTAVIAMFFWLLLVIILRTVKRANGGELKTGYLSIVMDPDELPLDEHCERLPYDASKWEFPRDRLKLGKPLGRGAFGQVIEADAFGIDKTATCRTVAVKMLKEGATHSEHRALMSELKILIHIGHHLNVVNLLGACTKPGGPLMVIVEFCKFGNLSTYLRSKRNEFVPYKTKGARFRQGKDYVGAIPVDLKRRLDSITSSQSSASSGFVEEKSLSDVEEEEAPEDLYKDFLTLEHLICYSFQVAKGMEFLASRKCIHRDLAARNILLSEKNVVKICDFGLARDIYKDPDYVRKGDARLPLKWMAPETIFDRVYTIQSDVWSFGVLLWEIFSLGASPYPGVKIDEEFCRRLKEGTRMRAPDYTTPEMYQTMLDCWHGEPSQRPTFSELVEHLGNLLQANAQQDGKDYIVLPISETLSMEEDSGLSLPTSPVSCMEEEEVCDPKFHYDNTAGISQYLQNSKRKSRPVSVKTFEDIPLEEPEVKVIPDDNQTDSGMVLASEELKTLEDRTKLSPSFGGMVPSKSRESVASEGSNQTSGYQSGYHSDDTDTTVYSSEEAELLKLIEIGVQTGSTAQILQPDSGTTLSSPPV

`CC(C)n1cnc(-c2ccccc2Nc2nc(Nc3ccc(N(C)C4CCN(C)CC4)cc3)ncc2Cl)n1` gave a half-life [1] of 1.01 h, a CLint scaled [2] of 28.7 mL/min/kg and a CLint scaled [3] of 87.7 mL/min/kg. It also gave an AUClast [4] of 1180 ng·h/mL, a half-life [5] of 6.45 h and a Cmax [6] of 56.3 ng/mL. The clearance [7] was 36.7 mL/min/kg, the CC50 (HCC827) was 2050 nM and the CC50 (A549) was 293 nM. It also gave a CC50 (Calu-3) of 107 nM, a CC50 (Hep 3B2) of 81.2 nM and a CC50 (A-375) of 23900 nM. For the same compound, the CC50 (HT-29) was 504 nM, the CC50 (KYSE-510) was 117 nM and the CC50 (MGC-803) was 103 nM. For the same compound, the CC50 (FaDu) was 79.8 nM, the CC50 (CAL-27) was 107 nM and the CC50 (HeLa) was 199 nM. For the same compound, the CC50 (U-87 MG) was 3010 nM, the CC50 (COLO 205) was 350 nM and the CC50 (NAMALVA) was 494 nM. The CC50 (SUD4) was 35.9 nM, the CC50 (T-24) was 933 nM and the CC50 (RS4-11) was 138 nM. For the same compound, the CC50 (MV4-11) was 66 nM, the CC50 (KU812 cell line) was 233 nM and the inhibition [8] was 90%. The inhibition [9] was “Active”, the inhibition [10] was “Active” and the inhibition [11] was 70%. It also gave an inhibition [12] of 70%.
